Paper PMC10962891 (Hepatology Communications, 2024)
Entries after “also recorded” stand apart in the source; their conditions may differ. One block for each compound: values may come before it.

What was measured:
[1] = biological target: T1, human FXRα2 (Homo sapiens, UniProt Q96RI1); experiment: FXR luciferase reporter assay in 293T cells transfected with FXRα2; assay type: cell-based; conditions: for EC50: read-out: EC50 for FXR (cell-based reporter assay, composite EC50), second column entry, 293T cells expressing FXRα2, RXRα, ASBT, repeated thrice for L-TyrCDCA only
T1 sequence (Q96RI1 1-472 isoform Q96RI1-2): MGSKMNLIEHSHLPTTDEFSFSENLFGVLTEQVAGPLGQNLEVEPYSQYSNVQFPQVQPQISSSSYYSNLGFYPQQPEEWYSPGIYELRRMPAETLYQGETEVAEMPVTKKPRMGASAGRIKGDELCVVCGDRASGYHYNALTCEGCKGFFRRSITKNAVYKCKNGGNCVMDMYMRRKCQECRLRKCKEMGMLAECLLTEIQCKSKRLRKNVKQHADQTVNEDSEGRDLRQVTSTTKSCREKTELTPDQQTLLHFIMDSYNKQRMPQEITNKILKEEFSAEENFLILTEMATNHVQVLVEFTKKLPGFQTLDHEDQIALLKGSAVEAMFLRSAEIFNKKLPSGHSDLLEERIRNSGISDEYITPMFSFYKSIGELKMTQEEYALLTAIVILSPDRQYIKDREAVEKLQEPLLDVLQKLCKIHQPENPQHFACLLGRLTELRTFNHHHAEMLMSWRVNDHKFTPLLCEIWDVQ
T1 sequence (P19793 1-462 partner): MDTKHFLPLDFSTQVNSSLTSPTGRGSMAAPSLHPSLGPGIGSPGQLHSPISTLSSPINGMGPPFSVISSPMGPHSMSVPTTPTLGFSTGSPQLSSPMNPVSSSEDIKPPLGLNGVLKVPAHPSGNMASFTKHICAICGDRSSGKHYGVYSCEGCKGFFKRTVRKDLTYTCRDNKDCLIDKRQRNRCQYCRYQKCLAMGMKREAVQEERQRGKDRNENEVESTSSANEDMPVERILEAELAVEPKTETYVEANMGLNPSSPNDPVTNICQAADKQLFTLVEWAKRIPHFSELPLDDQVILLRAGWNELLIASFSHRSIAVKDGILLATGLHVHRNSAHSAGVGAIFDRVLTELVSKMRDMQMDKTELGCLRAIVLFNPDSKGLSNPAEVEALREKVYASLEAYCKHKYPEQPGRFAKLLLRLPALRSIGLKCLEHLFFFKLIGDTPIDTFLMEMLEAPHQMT
In short: (§1)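 293T cells (70–80% confluent) were co-transfected by lipofection with FXRα2 or FXRα4 (10 ng), RXRα (2 ng), an Shp-element firefly reporter (5 ng), Renilla pRL-TK (2 ng), ASBT or NTCP (0 or 1 ng) and GFP filler to 100 ng. After 24 h, cells received 0.1% DMSO, a 10 µM positive control, or test compounds in serum-free medium for 24 h. Firefly:Renilla ratios were set relative to DMSO; quadruplicates, 3 independent runs.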

[2] = biological target: T2, human TGR5 (Homo sapiens, UniProt Q8TDU6); experiment: cell-based
T2 sequence (Q8TDU6 1-330): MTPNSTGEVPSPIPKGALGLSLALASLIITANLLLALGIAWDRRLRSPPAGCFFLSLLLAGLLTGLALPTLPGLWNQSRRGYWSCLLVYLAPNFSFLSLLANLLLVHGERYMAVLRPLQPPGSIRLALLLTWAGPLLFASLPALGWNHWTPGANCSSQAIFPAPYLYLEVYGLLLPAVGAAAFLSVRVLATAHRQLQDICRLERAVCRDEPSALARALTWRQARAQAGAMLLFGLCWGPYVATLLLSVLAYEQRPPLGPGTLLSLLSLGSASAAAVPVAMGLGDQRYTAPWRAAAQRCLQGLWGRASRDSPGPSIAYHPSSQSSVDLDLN

[3] = test system: microbial composition; conditions: initial tests; cited from earlier work
[4] = mice, considerable dose; cited from earlier work
[5] = biological target: T3, human FXRα4 (Homo sapiens, UniProt Q96RI1); experiment: FXR luciferase reporter assay in 293T cells transfected with FXRα4; assay type: cell-based; conditions: 10 µM, cells overexpressing FXRα4, independent of bile salt importer
T3 sequence (Q96RI1 1-482 isoform Q96RI1-4): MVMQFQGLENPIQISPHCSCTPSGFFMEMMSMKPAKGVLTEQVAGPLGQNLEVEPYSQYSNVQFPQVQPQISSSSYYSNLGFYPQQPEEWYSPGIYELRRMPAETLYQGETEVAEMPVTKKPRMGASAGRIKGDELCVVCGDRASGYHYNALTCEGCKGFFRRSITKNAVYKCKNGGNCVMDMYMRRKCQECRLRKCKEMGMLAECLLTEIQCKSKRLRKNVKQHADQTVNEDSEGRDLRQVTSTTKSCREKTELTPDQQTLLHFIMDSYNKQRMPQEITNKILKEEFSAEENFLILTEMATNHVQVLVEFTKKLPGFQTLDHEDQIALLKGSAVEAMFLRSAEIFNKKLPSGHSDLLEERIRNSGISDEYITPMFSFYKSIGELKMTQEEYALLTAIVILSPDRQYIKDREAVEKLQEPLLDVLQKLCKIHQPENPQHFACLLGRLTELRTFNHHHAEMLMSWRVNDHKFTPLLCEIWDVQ
T3 sequence (P19793 1-462 partner): T1 sequence (P19793 1-462 partner)
In short: as §1

[6] = test system: RAW264.7 cells; experiment: LPS-induced cytokine release; assay type: cell-based, murine; conditions: then 3 ng/mL LPS 23 h; for effect on LPS-enhanced medium levels of TNFα and IL-6: 100 µM pretreatment 1 h
In short: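 RAW264.7 cells at 70–80% confluency were pretreated 1 h in serum-free medium with 0.1% DMSO, a 50 µM positive control, or test compounds. LPS (E. coli O128:B12, 3 ng/mL) was then added for 23 h. Cleared supernatants (300 g, 10 min) were assayed for IL-6 and TNFα by ELISA, normalized to cellular protein. Quadruplicates; three repeats.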

[7] = test system: C. difficile; conditions: cited from earlier work
[8] = test system: C. difficile; conditions: cited from earlier work; remark: listed apart in the source
[9] = biological target: T2, human TGR5; assay type: cell-based; conditions: 10 µM positive control, 293T cells -/+ TGR5 overexpression

EC50 [1]: 9.9 µM
Compound: C[C@H](CCC(=O)N[C@H](Cc1ccc(O)cc1)C(=O)O)[C@H]1CC[C@H]2[C@@H]3[C@H](O)C[C@@H]4C[C@H](O)CC[C@]4(C)[C@H]3C[C@H](O)[C@]12C [D-TyrCA, D-Tyrosocholic acid]

EC50 [1]: 6.8 µM
Compound: C[C@H](CCC(=O)N[C@H](Cc1ccc(O)cc1)C(=O)O)[C@H]1CC[C@H]2[C@@H]3[C@H](O)C[C@@H]4C[C@H](O)CC[C@]4(C)[C@H]3CC[C@]12C [D-TyrCDCA, D-Tyrosochenodeoxycholic acid]

EC50 [2]: 342 ± 26.7 µM
Compound: C[C@H](CCC(=O)NCC(=O)O)[C@H]1CC[C@H]2[C@@H]3[C@H](O)C[C@@H]4C[C@H](O)CC[C@]4(C)[C@H]3C[C@H](O)[C@]12C [GCA, glycocholic acid]

EC50 [2]: 29.4 ± 0.9 µM
Compound: CC(CCC(=O)NCC(=O)O)C1CCC2C3C(O)CC4CC(O)CCC4(C)C3CCC12C (centres unmarked) [GCDCA, glycochenodeoxycholic acid]

EC50 [1]: 46.3 µM | affinity for FXRα2 relative to D/L-TyrCDCA (fold lower) ([1]; reporter cells expressing uptake transporter): 6 fold
Compound: C[C@H](CCC(=O)N[C@@H](Cc1ccc(O)cc1)C(=O)O)[C@H]1CC[C@H]2[C@@H]3[C@H](O)C[C@@H]4C[C@H](O)CC[C@]4(C)[C@H]3C[C@H](O)[C@]12C [L-TyrCA, L-Tyrosocholic acid]

EC50 [1]: 7.8 µM
Compound: C[C@H](CCC(=O)N[C@@H](Cc1ccc(O)cc1)C(=O)O)[C@H]1CC[C@H]2[C@@H]3[C@H](O)C[C@@H]4C[C@H](O)CC[C@]4(C)[C@H]3CC[C@]12C [L-TyrCDCA, L-Tyrosochenodeoxycholic acid]

Compound: CC(C)C[C@H](NC(=O)CC[C@@H](C)[C@H]1CC[C@H]2[C@@H]3[C@H](O)C[C@@H]4C[C@H](O)CC[C@]4(C)[C@H]3C[C@H](O)[C@]12C)C(=O)O [LeuCA, leucocholic acid]
effect on microbial composition in vitro [3]: did not affect | detection in portal blood or bile after repeated oral gavage [4]: failure to detect; also recorded: did not lead to detection

FXR reporter activation in mock-transfected cells (-OSTαβ) ([1]; 10 µM, FXRα2/RXRα, no transporter): able to activate FXR | FXR reporter activation ([1]; 10 µM, cells overexpressing FXRα2, independent of bile salt importer): strongly activated | FXR reporter activation [5]: strongly activated
Compound: CC[C@H]1[C@@H](O)[C@@H]2[C@H](CC[C@]3(C)[C@@H]([C@H](C)CCC(=O)O)CC[C@@H]23)[C@@]2(C)CC[C@@H](O)C[C@@H]12 [OCA, obeticholic acid, reference compound]

Compound: C[C@H](CCC(=O)N[C@@H](Cc1ccccc1)C(=O)O)[C@H]1CC[C@H]2[C@@H]3[C@H](O)C[C@@H]4C[C@H](O)CC[C@]4(C)[C@H]3C[C@H](O)[C@]12C [PheCA, phenylalanocholic acid]
effect on microbial composition in vitro [3]: did not affect | effect on LPS-enhanced medium levels of TNFα and IL-6 [6]: counteracted | growth of C. difficile [7]: not inhibited | spore germination of C. difficile [8]: inhibit

Compound: C[C@H](CCC(=O)N[C@@H](Cc1ccccc1)C(=O)O)[C@H]1CC[C@H]2[C@@H]3[C@H](O)C[C@@H]4C[C@H](O)CC[C@]4(C)[C@H]3CC[C@]12C [PheCDCA, phenylalanochenodeoxycholic acid]
effect on LPS-enhanced medium levels of TNFα and IL-6 [6]: counteracted

Compound: C[C@H](CCC(=O)N[C@@H](Cc1ccccc1)C(=O)O)[C@H]1CC[C@H]2[C@@H]3[C@@H](O)[C@@H](O)[C@@H]4C[C@H](O)CC[C@]4(C)[C@H]3CC[C@]12C [Pheβ muricholic acid]
spore germination of C. difficile [8]: inhibit

EC50 [2]: 277 ± 16.6 µM
Compound: C[C@H](CCC(=O)NCCS(=O)(=O)O)[C@H]1CC[C@H]2[C@@H]3[C@H](O)C[C@@H]4C[C@H](O)CC[C@]4(C)[C@H]3C[C@H](O)[C@]12C [TCA, Taurocholic acid]

Compound: C[C@H](CCC(=O)NCCS(=O)(=O)O)[C@H]1CC[C@H]2[C@@H]3CC[C@@H]4C[C@H](O)CC[C@]4(C)[C@H]3CC[C@]12C [TLCA, taurolithocholic acid, reference compound]
change of LPS-induced IL-6 level ([6]; 50 µM pretreatment 1 h): -4.6 fold | change of LPS-induced TNFα level ([6]; 50 µM pretreatment 1 h): -3.6 fold

Compound: C[C@H](CCC(=O)N[C@@H](Cc1ccc(O)cc1)C(=O)O)[C@H]1CC[C@H]2[C@@H]3[C@H](O)C[C@@H]4C[C@H](O)CC[C@]4(C)[C@H]3C[C@H](O)[C@]12C [TyrCA, tyrosocholic acid]
effect on microbial composition in vitro [3]: did not affect | detection in portal blood or bile after repeated oral gavage [4]: failure to detect; also recorded: did not lead to detection | growth of C. difficile [7]: not inhibited | spore germination of C. difficile [8]: inhibit

Compound: C=C[C@@]1(C)CC(=O)[C@]2(O)[C@@]3(C)[C@@H](O)CCC(C)(C)[C@@H]3[C@H](O)[C@H](OC(C)=O)[C@@]2(C)O1 [forskolin, Forskolin A]
activation of cAMP-driven reporter [9]: activated the reporter independent of TGR5 overexpression
